CAL PDZ FP-1 – human CAL PDZ-peptide interaction inhibition | actives 0.02% (n = 330,000) | Q9HD26 | purified CAL PDZ, TMR-peptide fluorescence polarization, 1 h | inhibition, % at 20 µM;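 active = highest replicate inhibition of at least 40%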;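 note: plate controls were DMSO neutral control wells for no effect and unlabeled competitor peptide control wells for full effect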
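Test system: tagged CAL PDZ domain / Buffer or medium: sodium phosphate/NaCl buffer pH 7.4 with TCEP, IgG, Thesit / Reagent: TMR-labelled reporter peptide T*-PRC34 bound in PDZ groove / Compound dosing: single point, 20 µM / Schedule: 1 h incubation at room temperature before polarization reading / Technique: fluorescence polarization (mP) / Benchmarks: unlabelled peptide, DMSO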
PKA-R1A activ – PKA-R1A complex activation. P00514+P68181. AID 504707. actives 0.083% (n = 340,000). activation, % at 11.4 µM. PKA-R1A dissociation, Cy5-IP20 fluorescence polarization; scaled: DMSO 0%, 113 µM cGMP 100%;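 active = percent activation above the mean of all tested compounds plus 3 SD, cut at about 19% in these data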;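 note: higher means more PKAc released from R1A so a rise in polarization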
CAL PDZ FP-2 – inhibitors of human CAL PDZ peptide binding; Q9HD26; purified CAL PDZ, TMR-peptide fluorescence polarization, 1 h; inhibition, % at 24.9 µM; actives 0.92% (n = 300,000);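 active = mean inhibition of at least 30% with at least half of replicates also reaching 30%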;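 note: 0% = DMSO neutral control and 100% = excess unlabeled competitor peptide PRC23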
dFosB act – enhances mouse delta FosB homodimer DNA binding; purified delta FosB, TAMRA-CDK5 oligo fluorescence polarization; percent of positive-control signal above neutral wells; activation, % at 25 µM; P13346; actives 0.99% (n = 340,000);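 active = mean activation above about 17%, with every replicate also reaching it, limit read from the data, passing the limit was not always enough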
PKA-R2B activ – activators of human PKA-R2B complex; P22694+P31323; PKA-R2B holoenzyme dissociation, Cy5-IP20 fluorescence polarization; R2B truncated from residue 108, S112A mutant; 0% DMSO only, 100% 113 µM cGMP; activation, % at 11.4 µM; actives 0.079% (n = 340,000);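 active = activation above a cutoff set at the mean over all compounds plus 3 SD, cut at about 18% in these data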;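 note: higher means more holoenzyme dissociation and a rise in polarization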
Target sequence (P31323 whole entry, looked up, other chains not shown, the tested form may be a part): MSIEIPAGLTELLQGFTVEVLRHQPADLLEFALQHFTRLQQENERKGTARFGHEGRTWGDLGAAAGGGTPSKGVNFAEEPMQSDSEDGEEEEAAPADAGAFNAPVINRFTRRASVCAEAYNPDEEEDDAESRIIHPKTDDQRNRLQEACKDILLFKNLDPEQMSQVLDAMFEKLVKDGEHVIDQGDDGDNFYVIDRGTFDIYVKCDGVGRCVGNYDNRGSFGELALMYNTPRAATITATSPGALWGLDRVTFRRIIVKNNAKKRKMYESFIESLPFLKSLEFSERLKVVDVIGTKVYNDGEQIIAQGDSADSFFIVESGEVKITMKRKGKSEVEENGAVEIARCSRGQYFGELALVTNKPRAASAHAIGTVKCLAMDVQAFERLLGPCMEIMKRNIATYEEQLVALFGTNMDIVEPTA
NTR1 agonist – agonists of human neurotensin receptor NTR1 | actives 0.17% (n = 330,000) | P30989 | activation, % at 20 µM | NTR1-U2OS beta-arrestin-GFP spot imaging, agonist mode | AID 493036;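 active = activation at or above 40% of the spot to cytoplasm intensity ratio, with at least 20 cells analyzed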;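 note: 0% = DMSO without peptide and 100% = 100 nM NTR1 peptide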
Active calls of the source: *. A selection: hits, their analogues and other compounds. The true share with any hit is near 2%.

CCOc1ccc(CN(C)C(C)C(=O)NCc2ccccc2)cc1 (centres undefined) was read as CAL PDZ FP-1 -0.4, PKA-R1A activ -11.4, CAL PDZ FP-2 3.4, dFosB act -0.9, PKA-R2B activ 1.6 and NTR1 agonist -0.2.
For CCOC(=O)N1CCC(=NNC(N)=O)C1 the results were PKA-R1A activ -2.0 and PKA-R2B activ -5.2.
For Cc1cc(NC(=O)c2ccc(C)c([N+](=O)[O-])c2)no1 the results were CAL PDZ FP-1 -2.4, PKA-R1A activ -2.8, CAL PDZ FP-2 -16.4, dFosB act -3.5, PKA-R2B activ 0.5 and NTR1 agonist -0.1.
For O=C(COc1ccc(Cl)c2cccnc12)N1CCOCC1 the results were CAL PDZ FP-1 0.0, PKA-R1A activ 1.5, CAL PDZ FP-2 115.4*, dFosB act -2.4, PKA-R2B activ -1.4 and NTR1 agonist -3.3.
Screening COc1ccc(OC)c(NC(=O)CC2SC(=N)N(c3ccccc3)C2=O)c1 (centres undefined) returned CAL PDZ FP-1 0.1, PKA-R1A activ -3.8, CAL PDZ FP-2 active, dFosB act 3.0, PKA-R2B activ -14.1 and NTR1 agonist -0.7.
`COc1ccc2cc(S(=O)(=O)N3CCN(C)CC3)ccc2c1` gave CAL PDZ FP-1 -2.2, PKA-R1A activ -2.5, CAL PDZ FP-2 6.6, dFosB act -9.8, PKA-R2B activ -5.8 and NTR1 agonist -0.3.
`Cc1ccc(C(=O)NCCc2c[nH]c3ccccc23)s1` gave CAL PDZ FP-1 -3.5, PKA-R1A activ -0.4, CAL PDZ FP-2 -1.2, dFosB act -3.7, PKA-R2B activ -8.9 and NTR1 agonist -0.3.
For CCOc1ccc(CCNC(=O)Cn2c(=O)oc3ccccc32)cc1OCC the results were CAL PDZ FP-1 -0.5, PKA-R1A activ -8.0, dFosB act 0.6, PKA-R2B activ -11.1 and NTR1 agonist 2.7.
For COc1cccc(NC(=O)NC2(C(F)(F)F)Oc3ccccc3O2)c1 the results were CAL PDZ FP-1 -1.5, PKA-R1A activ -9.3, CAL PDZ FP-2 -2.4, dFosB act -6.3, PKA-R2B activ -11.3 and NTR1 agonist 0.0.
Cc1ccc(NC(=S)Nn2cnnc2)cc1 was read as CAL PDZ FP-1 -2.4, PKA-R1A activ 12.2, CAL PDZ FP-2 -5.4, dFosB act 1.1, PKA-R2B activ -8.5 and NTR1 agonist -1.2.
CN(Cc1c(C(=O)N/N=C/c2ccccc2O)nnn1-c1nonc1N)C1CCCCC1 was read as PKA-R1A activ 3.2 and PKA-R2B activ -8.0.
Screening CC(=O)Nc1ccc(NC(=O)COC(=O)/C=C/c2ccc3c(c2)OCO3)cc1 returned CAL PDZ FP-1 0.2, PKA-R1A activ 1.9, CAL PDZ FP-2 10.1, dFosB act 4.2, PKA-R2B activ 6.5 and NTR1 agonist -1.7.
Screening CC(O)CNCCCOc1cccc(Oc2ccccc2)c1 (centres undefined) returned CAL PDZ FP-1 133.5*, PKA-R1A activ 1.2, CAL PDZ FP-2 111.4*, dFosB act -3.5, PKA-R2B activ -4.4 and NTR1 agonist 0.2.
CN(C)C(CNC(=O)c1cccc(S(=O)(=O)Nc2ccc(SC(F)F)cc2)c1)c1ccccc1 (centres undefined) was read as CAL PDZ FP-1 -0.8, PKA-R1A activ 3.2, CAL PDZ FP-2 -5.0, dFosB act -4.4 and PKA-R2B activ 6.2.
`C=CCNC(=O)c1ccc(NC(=O)C2=CSCCO2)cc1` gave CAL PDZ FP-1 -3.3, PKA-R1A activ -3.1, dFosB act 4.4, PKA-R2B activ -4.8 and NTR1 agonist 0.2.
Screening Cc1cccc(-n2nc(C)c3c2NC2=C(C(=O)CCC2)C3c2ccccn2)c1 (centres undefined) returned PKA-R1A activ -4.0, CAL PDZ FP-2 79.2*, dFosB act -14.9, PKA-R2B activ -6.0 and NTR1 agonist 2.0.
`NNC(=O)Cn1c(-c2nonc2N)nc2ccccc21` gave CAL PDZ FP-1 -1.0, PKA-R1A activ 4.6, dFosB act -10.0, PKA-R2B activ 5.6 and NTR1 agonist -0.2.
Screening COc1ccc(OC)c(C2=NS(=O)(=O)N(C)C(C(=O)Nc3ccc(C(C)=O)cc3)=C2)c1 returned CAL PDZ FP-1 0.0, PKA-R1A activ 0.5, CAL PDZ FP-2 53.8*, dFosB act -5.1, PKA-R2B activ -3.9 and NTR1 agonist -0.5.
Cc1cccc(C)c1OCC(=O)N(Cc1ccc(N(C)C)cc1)C1CCS(=O)(=O)C1 (centres undefined) was read as CAL PDZ FP-1 0.2, PKA-R1A activ 4.8, CAL PDZ FP-2 76.4*, dFosB act -7.7, PKA-R2B activ 3.2 and NTR1 agonist 1.0.
Screening CCCn1c(N)c(C(=O)CSc2nnc(Cc3cccs3)n2C2CC2)c(=O)n(C)c1=O returned CAL PDZ FP-1 -1.4, PKA-R1A activ -0.7, dFosB act -2.6, PKA-R2B activ -5.6 and NTR1 agonist -0.3.
`O=C(O)c1c(-c2ccc(Cl)cc2)cn2ccccc12` gave CAL PDZ FP-1 -1.8, PKA-R1A activ 4.8, CAL PDZ FP-2 99.9*, dFosB act 0.8, PKA-R2B activ -5.0 and NTR1 agonist 0.6.
CC1CC(C)(C)NC(=S)N1CCC(=O)NCc1ccc(F)cc1 (centres undefined) was read as CAL PDZ FP-1 0.8, PKA-R1A activ 2.0, CAL PDZ FP-2 -2.5, dFosB act 1.8, PKA-R2B activ 4.3 and NTR1 agonist -1.2.
CN1CCN(C(=O)C2CCN(S(=O)(=O)c3cnc[nH]3)CC2)CC1 was read as CAL PDZ FP-1 -0.5, PKA-R1A activ -8.5, CAL PDZ FP-2 -0.9, dFosB act -2.5, PKA-R2B activ -8.1 and NTR1 agonist 2.2.
`CCCCNC(=O)CSc1nc(CCC)nc2ccccc12` gave CAL PDZ FP-1 -0.1, PKA-R1A activ 9.5, CAL PDZ FP-2 30.2*, dFosB act -7.0, PKA-R2B activ 0.8 and NTR1 agonist 5.7.
CC1CCCC(NC(=O)C2CCN(S(=O)(=O)c3cnc[nH]3)CC2)C1C (centres undefined) was read as CAL PDZ FP-1 -0.6, PKA-R1A activ -0.2, CAL PDZ FP-2 64.2*, dFosB act -4.7, PKA-R2B activ -2.3 and NTR1 agonist 0.3.
`Cc1cccc(C)c1NC(=O)NCCCN1CCN(c2ccccc2)CC1` gave CAL PDZ FP-1 -0.5, PKA-R1A activ -9.1, CAL PDZ FP-2 51.3*, dFosB act -5.2, PKA-R2B activ -0.9 and NTR1 agonist 2.0.
Screening CN(C(=S)NC(=O)C12CC3CC(CC(C3)C1)C2)c1ccc(O)cc1 returned CAL PDZ FP-1 0.2, PKA-R1A activ -4.3, CAL PDZ FP-2 -1.1, dFosB act -15.2, PKA-R2B activ -8.5 and NTR1 agonist 2.4.
For CCN1CSC(=S)N(Cc2ccccc2)C1 the results were CAL PDZ FP-1 -3.4, PKA-R1A activ -11.6, CAL PDZ FP-2 -3.5, dFosB act 5.5, PKA-R2B activ -6.2 and NTR1 agonist 0.0.
`O=C(NC1CCCC1)C(c1ccccn1)N(Cc1ccc(F)cc1)C(=O)c1csnn1` (centres undefined) gave CAL PDZ FP-1 -0.7, PKA-R1A activ 1.6, CAL PDZ FP-2 51.4*, dFosB act -4.1, PKA-R2B activ -2.2 and NTR1 agonist -0.4.
